Measured values published in paper PMC5953009 (Chemical Science, 2015).
In brackets after ≈: the same amount, converted by molar mass. Read-outs that look alike come from different tables or passages of the source. Marks after values point to notes of the source that are not given here. Values belong to the compound of their own block, whether it stands above or below them.

Columns and labels:
[1] = system: Pseudomonas aeruginosa strain PAO1 biofilms; test: Dispersal of already established biofilms; format: cell-based; settings: 24 h
Procedure, shortened: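 PAO1 inoculum (LB overnight, washed, OD600 1) grown as biofilm 24 h at 37 °C, static, without compound, in 0.25% nutrient broth. Wells washed twice, then 0.25% broth with sterile-filtered test compound added (50 μM or stated concentration). After a further 24 h at 37 °C static, wells washed twice and stained 2.5–3 h with 0.5 mM WST-8/20 μM phenazine ethosulfate. A450 read; value is concentration giving complete dispersal.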

[2] = system: Pseudomonas aeruginosa PAO1; settings: cited from earlier work
LecA = biological target: T1, LecA (Pseudomonas aeruginosa, UniProt Q05097); test: Isothermal titration calorimetry; format: binding
T1 sequence (Q05097 1-122): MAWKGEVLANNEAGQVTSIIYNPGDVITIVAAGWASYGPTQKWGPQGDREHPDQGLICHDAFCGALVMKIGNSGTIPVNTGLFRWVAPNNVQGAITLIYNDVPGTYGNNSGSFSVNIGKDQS

[3] = system: Pseudomonas aeruginosa PAO1; test: Broth microdilution method; format: cell-based; settings: standard 2-fold dilution assay, full LB medium
Procedure, shortened: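 Broth microdilution: 64 μM compound stocks in LB, sterile-filtered, diluted serially 1/2 in LB. PAO1 grown overnight in LB (37 °C, 180 rpm), diluted to OD600 0.022; 4 μL added to 150 μL sample (~5 × 10^5 CFU). Sterility, growth and polymyxin B (from 64 μg mL−1) controls. Incubated ~18 h at 37 °C, static. MTT (1 mg mL−1) added, 10 min RT. MIC = lowest concentration without visible growth by eye.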

LecB = LecB (Pseudomonas aeruginosa, UniProt Q9HYN5); test: Isothermal titration calorimetry; format: binding
[4] = system: Pseudomonas aeruginosa strain PAO1 biofilms; test: Biofilm inhibition; format: cell-based; settings: 24 h growth, WST-8; compound alone
Procedure, shortened: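 PAO1 grown overnight in LB at 37 °C with 180 rpm shaking, washed in 0.25% (w/v) nutrient broth and normalised to OD600 1. Inoculated into 0.25% nutrient broth no. 2 containing sterile-filtered test compound at varied concentrations. Incubated 24–25 h at 37 °C, static, humid. Wells washed twice with water, stained 2.5–3 h at 37 °C with 0.5 mM WST-8 plus 20 μM phenazine ethosulfate in 0.25% broth. Supernatant A450 read.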

[5] = system: Pseudomonas aeruginosa strain PAO1; test: Bacterial cell viability in the supernatant of the biofilm inhibition assay; format: cell-based; settings: CFU counts in the biofilm supernatant and growth test in full medium
[6] = ITC, 20 mM Tris, 100 mM NaCl, 100 μM CaCl2, pH 7.5, 25 °C
[7] = ITC, 20 mM Tris, 100 mM NaCl, 100 μM CaCl2, pH 7.5, 25 °C, average of two runs

Sequence of LecB (Q9HYN5 2-115 limits assumed): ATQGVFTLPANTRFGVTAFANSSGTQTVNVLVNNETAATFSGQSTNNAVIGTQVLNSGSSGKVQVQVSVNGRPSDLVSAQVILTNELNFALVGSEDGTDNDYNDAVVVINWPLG

Compound: Polymyxin B
Dispersal of already established biofilms ([1]; compound at 10 μM): ∼70% dispersal @ 10 μM | MIC (minimal inhibitory concentration) ([2]; full medium): 2 μg mL^–1 ^f

Compound: CC(=O)N[C@H]1C(O)O[C@H](CO)[C@@H](O[C@@H]2O[C@@H](C)[C@@H](O)[C@@H](O)[C@@H]2O)[C@@H]1O[C@@H]1O[C@H](CO)[C@H](O)[C@H](O)[C@H]1O (stereo partly shown) [Le^a, Lewis^a trisaccharide]
Kd (LecB; [6]): 213 ± 2 nM | ΔG (LecB; [6]): –9.10 ± 0.02 kcal mol^–1 | ΔH (LecB; [6]): –8.35 ± 0.02 kcal mol^–1 | –TΔS (LecB; [6]): –0.74 ± 0.002 kcal mol^–1 | n (stoichiometry of the binding) (LecB; [7]): 1.08 ± 0.01 | r.p./nsugar (relative potency per fucoside) (LecB; KD(FucOCH3)/KD(ligand)/nFuc): 2

Compound: NC[C@H]1O[C@H](O[C@H]2[C@H](O)[C@@H](O[C@H]3O[C@H](CO)[C@@H](O)[C@H](N)[C@H]3O)[C@H](N)C[C@@H]2N)[C@H](N)C[C@@H]1O [Tobramycin]
Dispersal of already established biofilms ([1]; compound at 4 μM): 100% dispersal @ 4 μM | MIC (minimal inhibitory concentration) [2]: 1 μg mL^–1 ^g | MBIC (minimal biofilm inhibitory concentration) [4]: 0.5 µM | MBC (minimal bactericidal concentration under biofilm forming conditions) [5]: 0.5 µM (≈ 0.234 µg/mL) | MBC (minimal bactericidal concentration under biofilm forming conditions) ([5]; listed as tobramycin): bactericidal antibiofilm effect

Now from value to compound, other results behind:

ΔH (LecA; [6]): –10.6 ± 0.45 kcal mol^–1 | –TΔS (LecA; [6]): 4.0 kcal mol^–1 | n (stoichiometry of the binding) (LecA; [7]): 0.91 ± 0.03 | r.p./nGal (relative potency per galactoside) (LecA; KD(GalAG0 or GalBG0)/KD(ligand)/nGal): 0.2
Compound: O=[N+]([O-])c1ccc(O[C@@H]2O[C@H](CO)[C@H](O)[C@H](O)[C@H]2O)cc1 [NPG, 4-nitrophenyl-β-D-galactopyranoside]

MIC (minimal inhibitory concentration) [3]: >64 µM
Compound: (Ac-KKL)4(KFCxKI)2KHI [AcG2xK]
Dispersal of already established biofilms ([1]; compound at 50 μM): 100% dispersal
